Assay results as given in ChEMBL document CHEMBL3627681, “Synthesis and biological evaluation of 1,3-diaryl pyrazole derivatives as potential antibacterial and anti-inflammatory agents” (2015).
Values after ≈ are worked out from the molar mass of the structure shown.

Each molecule was assayed on Staphylococcus aureus (assay: Antibacterial activity against Staphylococcus aureus 209 after 24 hrs by two-fold serial dilution method). Conditions: Staphylococcus aureus, 209, 24 h.
Assay type: functional
Outline: (§1)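 Broth microdilution in Mueller-Hinton broth. Bacteria grown to mid-log phase, diluted 1000-fold, and inoculated at 10⁵ CFU/mL. Test compounds in DMSO, final DMSO not above 0.05%, final concentrations 64-0.5 µg/mL. Incubation 24 h at 37 °C, growth read as absorbance at 650 nm. MIC taken as the lowest concentration giving complete growth inhibition. Run three times.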

Q: How did the MIC turn out when `COc1ccc(-c2nn(-c3ccc([N+](=O)[O-])cc3[N+](=O)[O-])cc2/C=N/NC(=N)N)cc1` was run?
A: The MIC was 4 µg/mL (≈ 9.43 µM).

Q: How did the MIC turn out when `N=C(N)N/N=C/c1cn(-c2ccc([N+](=O)[O-])cc2[N+](=O)[O-])nc1-c1ccccc1[N+](=O)[O-]` was run?
A: The MIC was 32 µg/mL (≈ 72.8 µM).

What follows are molecules tested on Escherichia coli (assay: Ratio of moxifloxacin MIC to compound MIC for Escherichia coli CCARM 1356 after 24 hrs by two-fold serial dilution method). Conditions: not given.
Assay type: functional

Q: For `COc1ccc(-c2nn(-c3ccc([N+](=O)[O-])cc3[N+](=O)[O-])cc2/C=N/NC(=N)N)cc1`, which Ratio is on record?
A: Its Ratio is 16.

What follows are molecules tested on Staphylococcus aureus (assay: Antibacterial activity against Staphylococcus aureus 503 after 24 hrs by two-fold serial dilution method). Conditions: Staphylococcus aureus, 503, 24 h.
Assay type: functional
Outline: as §1

Q: How did the MIC turn out when `COc1ccc(-c2nn(-c3ccc([N+](=O)[O-])cc3[N+](=O)[O-])cc2/C=N/NC(=N)N)cc1` was run?
A: Its MIC is 4 µg/mL (≈ 9.43 µM).

Q: `N=C(N)N/N=C/c1cn(-c2ccc([N+](=O)[O-])cc2[N+](=O)[O-])nc1-c1ccccc1[N+](=O)[O-]` was tested. Which MIC did it give?
A: Its MIC is 16 µg/mL (≈ 36.4 µM).

What follows are molecules tested on Candida albicans (assay: Antifungal activity against Candida albicans 7535 by two-fold serial dilution method). Conditions: not given.
Assay type: functional

Q: With `COc1ccc(-c2nn(-c3ccc([N+](=O)[O-])cc3[N+](=O)[O-])cc2/C=N/NC(=N)N)cc1` as the molecule, how does the MIC read?
A: Its MIC is 2 µg/mL (≈ 4.71 µM).

Q: `N=C(N)N/N=C/c1cn(-c2ccc([N+](=O)[O-])cc2[N+](=O)[O-])nc1-c1ccccc1[N+](=O)[O-]` was tested. Which MIC did it give?
A: Its MIC is 8 µg/mL (≈ 18.2 µM).

Each molecule was assayed on Escherichia coli (assay: Antibacterial activity against Escherichia coli KCTC 1924 after 24 hrs by two-fold serial dilution method). Conditions: KCTC 1924, 24 h.
Assay type: functional
Outline: (§2)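 Broth microdilution in Mueller-Hinton broth over final concentrations of 64–0.5. Bacteria were grown to mid-log phase and diluted 1000-fold, then inoculated at 10⁵ CFU/mL. Compounds were dissolved in DMSO, with final DMSO at most 0.05%. Plates were incubated 24 h at 37 °C and growth read as absorbance at 650 nm. MIC is the concentration giving complete growth inhibition. Three independent runs.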

Q: For `COc1ccc(-c2nn(-c3ccc([N+](=O)[O-])cc3[N+](=O)[O-])cc2/C=N/NC(=N)N)cc1`, which MIC is on record?
A: Its MIC is 4 µg/mL (≈ 9.43 µM).

Q: `N=C(N)N/N=C/c1cn(-c2ccc([N+](=O)[O-])cc2[N+](=O)[O-])nc1-c1ccccc1[N+](=O)[O-]` was tested. Which MIC did it give?
A: Its MIC is 16 µg/mL (≈ 36.4 µM).

Each molecule was assayed on Staphylococcus aureus (assay: Antibacterial activity against methicillin-resistant Staphylococcus aureus CCARM 3506 after 24 hrs by two-fold serial dilution method). Conditions: CCARM 3506, 24 h.
Assay type: functional
Outline: as §1

Q: With `COc1ccc(-c2nn(-c3ccc([N+](=O)[O-])cc3[N+](=O)[O-])cc2/C=N/NC(=N)N)cc1` as the molecule, how does the MIC read?
A: The MIC was 2 µg/mL (≈ 4.71 µM).

Q: With `N=C(N)N/N=C/c1cn(-c2ccc([N+](=O)[O-])cc2[N+](=O)[O-])nc1-c1ccccc1[N+](=O)[O-]` as the molecule, how does the MIC read?
A: Its MIC is 8 µg/mL (≈ 18.2 µM).

Each molecule was assayed on Staphylococcus aureus (assay: Antibacterial activity against quinolone-resistant Staphylococcus aureus CCARM 3519 after 24 hrs by two-fold serial dilution method). Conditions: CCARM 3519, 24 h.
Assay type: functional
Outline: as §1

Q: Which MIC does the source give for `COc1ccc(-c2nn(-c3ccc([N+](=O)[O-])cc3[N+](=O)[O-])cc2/C=N/NC(=N)N)cc1` here?
A: Its MIC is 4 µg/mL (≈ 9.43 µM).

Q: `N=C(N)N/N=C/c1cn(-c2ccc([N+](=O)[O-])cc2[N+](=O)[O-])nc1-c1ccccc1[N+](=O)[O-]` was tested. Which MIC did it give?
A: Its MIC is 32 µg/mL (≈ 72.8 µM).

The molecules below were run on Staphylococcus aureus (assay: Antibacterial activity against methicillin-resistant Staphylococcus aureus CCARM 3167 after 24 hrs by two-fold serial dilution method). Conditions: CCARM 3167, 24 h.
Assay type: functional
Outline: as §1

Q: Which MIC does the source give for `COc1ccc(-c2nn(-c3ccc([N+](=O)[O-])cc3[N+](=O)[O-])cc2/C=N/NC(=N)N)cc1` here?
A: Its MIC is 4 µg/mL (≈ 9.43 µM).

Q: For `N=C(N)N/N=C/c1cn(-c2ccc([N+](=O)[O-])cc2[N+](=O)[O-])nc1-c1ccccc1[N+](=O)[O-]`, which MIC is on record?
A: Its MIC is 16 µg/mL (≈ 36.4 µM).

The molecules below were run on Pseudomonas aeruginosa (assay: Antibacterial activity against Pseudomonas aeruginosa 2004 after 24 hrs by two-fold serial dilution method). Conditions: Pseudomonas aeruginosa, 2004, 24 h.
Assay type: functional
Outline: as §2

Q: How did the MIC turn out when `COc1ccc(-c2nn(-c3ccc([N+](=O)[O-])cc3[N+](=O)[O-])cc2/C=N/NC(=N)N)cc1` was run?
A: Its MIC is > 64 µg/mL.

Q: How did the MIC turn out when `N=C(N)N/N=C/c1cn(-c2ccc([N+](=O)[O-])cc2[N+](=O)[O-])nc1-c1ccccc1[N+](=O)[O-]` was run?
A: Its MIC is > 64 µg/mL.

These molecules were tested on Salmonella typhimurium (assay: Antibacterial activity against Salmonella typhimurium 2421 after 24 hrs by two-fold serial dilution method). Conditions: Salmonella enterica, 2421, 24 h.
Assay type: functional, Salmonella enterica subsp. enterica serovar Typhimurium
Outline: as §2

Q: For `COc1ccc(-c2nn(-c3ccc([N+](=O)[O-])cc3[N+](=O)[O-])cc2/C=N/NC(=N)N)cc1`, which MIC is on record?
A: Its MIC is 8 µg/mL (≈ 18.9 µM).

Q: With `N=C(N)N/N=C/c1cn(-c2ccc([N+](=O)[O-])cc2[N+](=O)[O-])nc1-c1ccccc1[N+](=O)[O-]` as the molecule, how does the MIC read?
A: The MIC was 32 µg/mL (≈ 72.8 µM).

These molecules were tested on Staphylococcus aureus (assay: Antibacterial activity against quinolone-resistant Staphylococcus aureus CCARM 3505 after 24 hrs by two-fold serial dilution method). Conditions: CCARM 3505, 24 h.
Assay type: functional
Outline: as §1

Q: How did the MIC turn out when `COc1ccc(-c2nn(-c3ccc([N+](=O)[O-])cc3[N+](=O)[O-])cc2/C=N/NC(=N)N)cc1` was run?
A: Its MIC is 4 µg/mL (≈ 9.43 µM).

Q: With `N=C(N)N/N=C/c1cn(-c2ccc([N+](=O)[O-])cc2[N+](=O)[O-])nc1-c1ccccc1[N+](=O)[O-]` as the molecule, how does the MIC read?
A: Its MIC is 16 µg/mL (≈ 36.4 µM).

Each molecule was assayed on Pseudomonas aeruginosa (assay: Antibacterial activity against Pseudomonas aeruginosa 2742 after 24 hrs by two-fold serial dilution method). Conditions: Pseudomonas aeruginosa, 2742, 24 h.
Assay type: functional
Outline: as §2

Q: Which MIC does the source give for `COc1ccc(-c2nn(-c3ccc([N+](=O)[O-])cc3[N+](=O)[O-])cc2/C=N/NC(=N)N)cc1` here?
A: Its MIC is > 64 µg/mL.

Q: With `N=C(N)N/N=C/c1cn(-c2ccc([N+](=O)[O-])cc2[N+](=O)[O-])nc1-c1ccccc1[N+](=O)[O-]` as the molecule, how does the MIC read?
A: Its MIC is > 64 µg/mL.

The molecules below were run on Mus musculus (assay: Antiinflammatory activity in mouse assessed as inhibition of xylene-induced ear edema at 50 mg/kg, ip administered 30 mins before xylene challenge relative to control). Conditions: not given.
Assay type: functional
Outline: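 Mice received compound freshly dissolved in DMSO, 50 mg/kg ip at 0.05 mL/20 g body weight; vehicle controls got DMSO alone. After 30 min, 20 µL xylene was applied to the right ear. After a further 30 min, 7 mm plugs were cut from treated and untreated ears and edema taken as their weight difference. Result is % edema reduction versus vehicle controls.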

Q: For `COc1ccc(-c2nn(-c3ccc([N+](=O)[O-])cc3[N+](=O)[O-])cc2/C=N/NC(=N)N)cc1`, which inhibition in vivo at 50 mg/kg is on record?
A: Its inhibition in vivo at 50 mg/kg is 86.5%.

Q: For `N=C(N)N/N=C/c1cn(-c2ccc([N+](=O)[O-])cc2[N+](=O)[O-])nc1-c1ccccc1[N+](=O)[O-]`, which inhibition in vivo at 50 mg/kg is on record?
A: Its inhibition in vivo at 50 mg/kg is 58.3%.

These molecules were tested on Streptococcus mutans (assay: Antibacterial activity against Streptococcus mutans 3065 after 24 hrs by two-fold serial dilution method). Conditions: Streptococcus mutans, 3065, 24 h.
Assay type: functional
Outline: as §2

Q: For `COc1ccc(-c2nn(-c3ccc([N+](=O)[O-])cc3[N+](=O)[O-])cc2/C=N/NC(=N)N)cc1`, which MIC is on record?
A: Its MIC is 8 µg/mL (≈ 18.9 µM).

Q: For `N=C(N)N/N=C/c1cn(-c2ccc([N+](=O)[O-])cc2[N+](=O)[O-])nc1-c1ccccc1[N+](=O)[O-]`, which MIC is on record?
A: Its MIC is 32 µg/mL (≈ 72.8 µM).

These molecules were tested on Staphylococcus aureus (assay: Antibacterial activity against Staphylococcus aureus RN4220 after 24 hrs by two-fold serial dilution method). Conditions: RN4220, 24 h.
Assay type: functional
Outline: as §1

Q: With `COc1ccc(-c2nn(-c3ccc([N+](=O)[O-])cc3[N+](=O)[O-])cc2/C=N/NC(=N)N)cc1` as the molecule, how does the MIC read?
A: The MIC was 4 µg/mL (≈ 9.43 µM).

Q: Which MIC does the source give for `N=C(N)N/N=C/c1cn(-c2ccc([N+](=O)[O-])cc2[N+](=O)[O-])nc1-c1ccccc1[N+](=O)[O-]` here?
A: The MIC was 16 µg/mL (≈ 36.4 µM).

Each molecule was assayed on Escherichia coli (assay: Antibacterial activity against Escherichia coli CCARM 1356 after 24 hrs by two-fold serial dilution method). Conditions: CCARM 1356, 24 h.
Assay type: functional
Outline: as §2

Q: `COc1ccc(-c2nn(-c3ccc([N+](=O)[O-])cc3[N+](=O)[O-])cc2/C=N/NC(=N)N)cc1` was tested. Which MIC did it give?
A: Its MIC is 8 µg/mL (≈ 18.9 µM).

Q: How did the MIC turn out when `N=C(N)N/N=C/c1cn(-c2ccc([N+](=O)[O-])cc2[N+](=O)[O-])nc1-c1ccccc1[N+](=O)[O-]` was run?
A: Its MIC is 32 µg/mL (≈ 72.8 µM).
